Results: ChEMBL document CHEMBL4145616, “Phytochemical Study of Salvia leriifolia Roots: Rearranged Abietane Diterpenoids with Antiprotozoal Activity” (J Nat Prod, 2018)

Legend:
Leishmania donovani = experiment: Antileishmanial activity against Leishmania donovani MHOM/ET/67/L82 axenic amastigotes after 70 hrs by alamar blue staining based fluorescence assay; type: functional, organism-based; conditions: MHOM/ET/67/L82, 70 h
Procedure, shortened: (§1)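 IC50 values are the average of three independent assays.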

Trypanosoma cruzi = experiment: Antiprotozoal activity against trypomastigote form of Trypanosoma cruzi Tulahuen C2C4 infected in rat L6 cells after 96 hrs by CPRG/Nonidet-based photometric method; type: functional, organism-based; conditions: Tulahuen C2C4, L6, 96 h
[1] = Selectivity index, ratio of IC50 for rat L6 cells to IC50 for Trypanosoma brucei rhodesiense STIB900 bloodstream forms; type: toxicity; conditions: read-out: Ratio IC50
[2] = test system: Trypanosoma brucei rhodesiense; experiment: Antitrypanosomal activity against Trypanosoma brucei rhodesiense STIB900 bloodstream forms after 70 hrs by Alamar blue assay; type: functional, organism-based; conditions: STIB900, 70 h; procedure, shortened: as §1
Plasmodium falciparum = experiment: Antiplasmodial activity against drug-sensitive erythrocyte stage of Plasmodium falciparum NF54 assessed as reduction in [3H]-hypoxanthine incorporation pretreated for 48 hrs followed by [3H]-hypoxanthine addition measured after 24 hrs by liquid scintillation counting method; type: functional, organism-based; procedure, shortened: as §1
[3] = Selectivity index, ratio of IC50 for rat L6 cells to IC50 for drug-sensitive erythrocyte stage of Plasmodium falciparum NF54; type: toxicity; conditions: read-out: Ratio IC50
[4] = Selectivity index, ratio of IC50 for rat L6 cells to IC50 for trypomastigote form of Trypanosoma cruzi Tulahuen C2C4 infected in rat L6 cells; type: toxicity, cell-based; conditions: read-out: Ratio IC50
L6 = experiment: Cytotoxicity against rat L6 cells after 70 hrs by alamar blue assay; type: cell-based; conditions: L6, 70 h; procedure, shortened: as §1
[5] = Selectivity index, ratio of IC50 for rat L6 cells to IC50 for Leishmania donovani MHOM/ET/67/L82 axenic amastigotes; type: toxicity; conditions: read-out: Ratio IC50

IC50 (Trypanosoma cruzi) | IC50 [2] | IC50 (Plasmodium falciparum) | Structure (SMILES) | IC50 (Leishmania donovani) | selectivity ratio [1] | selectivity ratio [3] | selectivity ratio [4] | IC50 (L6) | selectivity ratio [5]
– | – | – | CCCCCCCCCCCCCCCCOP(=O)([O-])OCC[N+](C)(C)C [MILTEFOSINE] | 0.12 µM | – | – | – | – | –
27.6 µM | 19.7 µM | 0.4 µM | CC(C)c1cc(CC[C@@H]2C(=O)CCCC2(C)C)c(O)cc1O | – | 1.7 | 84 | 1.2 | 33.6 µM | –
4.6 µM | 1 µM | 3.6 µM | CC(C)[C@H]1C(=O)C2=C(C1=O)[C@@]1(C)CCCC(C)(C)[C@@H]1CC2=O | 1 µM | 2.6 | 0.7 | 0.6 | 2.6 µM | 2.6
